ChEMBL document CHEMBL3400051, “Five new phorbol esters with cytotoxic and selective anti-inflammatory activities from Croton tiglium” (Bioorg Med Chem Lett, 2015)

Experiments:
[1] = biological target: T1, Prostaglandin G/H synthase 1 (Ovis aries, UniProt P05979); assay: Inhibition of ovine COX1 using fluorometric substrate after 15 mins
T1 sequence (P05979 whole entry): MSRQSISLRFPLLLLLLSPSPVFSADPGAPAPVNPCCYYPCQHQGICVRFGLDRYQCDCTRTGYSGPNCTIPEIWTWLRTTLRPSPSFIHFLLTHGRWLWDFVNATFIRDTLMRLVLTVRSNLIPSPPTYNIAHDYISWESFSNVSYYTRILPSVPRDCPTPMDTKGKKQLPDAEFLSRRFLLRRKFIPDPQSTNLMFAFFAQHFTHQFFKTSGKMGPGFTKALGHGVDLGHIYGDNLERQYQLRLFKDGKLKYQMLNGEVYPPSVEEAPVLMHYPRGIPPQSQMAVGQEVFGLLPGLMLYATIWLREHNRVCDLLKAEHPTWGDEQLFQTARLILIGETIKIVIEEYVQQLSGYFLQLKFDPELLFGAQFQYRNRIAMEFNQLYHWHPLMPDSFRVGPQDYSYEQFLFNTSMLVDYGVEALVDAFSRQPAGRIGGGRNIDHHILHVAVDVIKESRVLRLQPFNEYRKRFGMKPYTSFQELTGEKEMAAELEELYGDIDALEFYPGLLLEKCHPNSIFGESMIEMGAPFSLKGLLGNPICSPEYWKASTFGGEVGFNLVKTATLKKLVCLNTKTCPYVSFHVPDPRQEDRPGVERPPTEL

[2] = test system: HEK-293T; assay: Cytotoxicity against human 293T cells after 44 hrs by MTT assay; format: cell-based
Summary of the method: (§1)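 Cells cultured in 88% DMEM, 12% FBS, 100 units/mL penicillin and streptomycin. Seeded at 2 × 10^5 cells/mL, 24 h at 37 °C in 5% CO2, then medium replaced with compound in growth medium at 80, 40, 20, 10 and 5 concentrations for 44 h. MTT (5 mg/mL) added for a further 4 h; absorbance at 490 nm. Untreated cells as negative control, Taxol positive control.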

[3] = Cytotoxicity against human LX2 cells after 44 hrs by MTT assay; format: cell-based; conditions: LX-2, 44 h; summary of the method: as §1
[4] = test system: K562; assay: Cytotoxicity against human K562 cells assessed as cell viability after 72 hrs by CCK8 assay; format: functional, cell-based; conditions: K562, 72 h
Summary of the method: (§2)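 Cells grown in RPMI or DMEM with 10% FBS and 1% penicillin/streptomycin at 37 °C, 5% CO2. Seeded at 400-800 cells/well in 384-well plates, treated with a range of compound concentrations or solvent control for 72 h. CCK8 reagent added, absorbance read at 450 nm; IC50 from dose-response curves. Taxol positive control.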

[5] = test system: NCI-H1975; assay: Cytotoxicity against human NCI-H1975 cells assessed as cell viability after 72 hrs by CCK8 assay; format: functional, cell-based; conditions: NCI-H1975, 72 h; summary of the method: as §2
[6] = biological target: T2, Prostaglandin G/H synthase 2 (Homo sapiens, UniProt P35354)
T2 sequence (P35354 whole entry): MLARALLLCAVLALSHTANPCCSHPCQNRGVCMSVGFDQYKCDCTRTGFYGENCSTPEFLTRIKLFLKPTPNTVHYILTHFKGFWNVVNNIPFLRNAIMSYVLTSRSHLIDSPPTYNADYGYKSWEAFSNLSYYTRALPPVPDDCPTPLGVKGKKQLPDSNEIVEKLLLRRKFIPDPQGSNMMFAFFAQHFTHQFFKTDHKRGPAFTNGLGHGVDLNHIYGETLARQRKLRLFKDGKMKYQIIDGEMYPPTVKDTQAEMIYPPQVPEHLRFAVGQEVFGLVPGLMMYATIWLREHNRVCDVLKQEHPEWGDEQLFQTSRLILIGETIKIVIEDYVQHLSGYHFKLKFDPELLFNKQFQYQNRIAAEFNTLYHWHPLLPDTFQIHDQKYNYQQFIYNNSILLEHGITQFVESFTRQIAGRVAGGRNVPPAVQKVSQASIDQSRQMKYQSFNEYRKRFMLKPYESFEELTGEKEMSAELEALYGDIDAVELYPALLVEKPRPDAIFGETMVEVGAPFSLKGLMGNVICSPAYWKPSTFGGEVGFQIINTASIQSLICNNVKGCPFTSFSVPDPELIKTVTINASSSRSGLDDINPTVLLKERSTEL

[7] = test system: MOLT-4; assay: Cytotoxicity against human MOLT4 cells assessed as cell viability after 72 hrs by CCK8 assay; format: functional, cell-based; conditions: MOLT-4, 72 h; summary of the method: as §2
[8] = test system: HeLa; assay: Cytotoxicity against human HeLa cells assessed as cell viability after 72 hrs by CCK8 assay; format: functional, cell-based; summary of the method: as §2
[9] = Cytotoxicity against human U937 cells assessed as cell viability after 72 hrs by CCK8 assay; format: functional, cell-based; conditions: U-937, 72 h; summary of the method: as §2
[10] = test system: DU-145; assay: Cytotoxicity against human DU145 cells assessed as cell viability after 72 hrs by CCK8 assay; format: functional, cell-based; conditions: DU-145, 72 h; summary of the method: as §2
[11] = Cytotoxicity against human HL60 cells assessed as cell viability after 72 hrs by CCK8 assay; format: functional, cell-based; conditions: HL-60, 72 h; summary of the method: as §2
[12] = test system: MCF7; assay: Cytotoxicity against human MCF7 cells assessed as cell viability after 72 hrs by CCK8 assay; format: functional, cell-based; conditions: MCF7, 72 h; summary of the method: as §2
[13] = test system: A549; assay: Cytotoxicity against human A549 cells assessed as cell viability after 72 hrs by CCK8 assay; format: functional, cell-based; conditions: A549, 72 h; summary of the method: as §2
[14] = Cytotoxicity against human SGC7901 cells assessed as cell viability after 72 hrs by CCK8 assay; format: functional, cell-based; conditions: SGC-7901, 72 h; summary of the method: as §2

SMILES	IC50 [1] [µM]	IC50 [2] [µM]	IC50 [3] [µM]	IC50 [4] [µM]	IC50 [5] [µM]	IC50 [6] [µM]	IC50 [7] [µM]	IC50 [8] [µM]	IC50 [9] [µM]	IC50 [10] [µM]	IC50 [11] [µM]	IC50 [12] [µM]	IC50 [13] [µM]	IC50 [14] [µM]
C/C=C(\C)C(=O)O[C@@H]1[C@@H](C)[C@@]2(O)[C@@H](C=C(CO)C[C@]3(O)C(=O)C(C)=C[C@@H]23)[C@@H]2C(C)(C)[C@]12OC(=O)C(C)CC (some centres not stated)	> 50	157	> 500	2.2	10	> 50	1	10	2.6	5	1.2	–	–	–
C/C=C(\C)C(=O)O[C@@H]1[C@@H](C)[C@@]2(O)[C@@H](C(=O)C(CO)=C[C@]3(O)C(=O)C(C)=C[C@@H]23)[C@@H]2C(C)(C)[C@]12OC(=O)C(C)CC (some centres not stated)	> 50	455	> 500	17	10	> 50	4.8	5	21	10	10	20	19	23
CC(=O)O[C@@H]1[C@@H](C)[C@@]2(O)[C@@H](C=C(CO)C[C@]3(O)C(=O)C(C)=C[C@@H]23)[C@@H]2C(C)(C)[C@]12OC(=O)C(C)C	> 50	292	> 500	4	10	> 50	2.4	3.9	6.8	7.2	12	13	5.8	13
CC(=O)O[C@H]1C(=O)[C@@]2(C)[C@H]([C@H](OC(=O)c3ccccc3)[C@]3(O)C[C@H](OC(=O)[C@H](O)[C@@H](NC(=O)c4ccccc4)c4ccccc4)C(C)=C1C3(C)C)[C@]1(OC(C)=O)CO[C@@H]1C[C@@H]2O [PACLITAXEL]	–	–	–	0.0052	0.0077	–	0.0022	–	0.0025	0.0034	0.0018	0.0062	–	0.0051
